Data reported in ChEMBL document CHEMBL1140759, “Synthesis, anti-Toxoplasma gondii and antimicrobial activities of benzaldehyde 4-phenyl-3-thiosemicarbazones and 2-[(phenylmethylene)hydrazono]-4-oxo-3-phenyl-5-thiazolidineacetic acids” (Bioorg Med Chem, 2008).
Converted amounts (≈) assume the structure as drawn.

Experiments:
[1] = test system: Mycolicibacterium smegmatis; assay: Antimicrobial activity against Mycobacterium smegmatis; format: functional
How it was run: (§1)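 Tube dilution MIC, run on compounds with a disc-diffusion zone of at least 18 mm. The DMSO stock (1 mg/mL) was serially diluted to 10–220 µg/mL final in medium, and strains were inoculated at 10^8/mL. Media were tryptic soy or nutrient agar for bacteria and Sabouraud liquid for fungi, incubated 24–48 h at 37 °C (bacteria) or 30 °C (fungi). MIC is the lowest concentration giving clear tubes.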

Staphylococcus aureus [2] = assay: Antimicrobial activity against Staphylococcus aureus at 100 ug/disc; format: functional; conditions: read-out: IZ
How it was run: (§2)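 Agar disc diffusion: paper discs loaded with compound placed on agar plates seeded with a standardised microbial suspension. DMSO-only discs served as negative control. Chloramphenicol and rifampicin (bacteria) or nistatin (fungi) gave reference zones. Read-out was mean zone of inhibition diameter (mm). Each experiment was run three times and repeated if results differed.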

[3] = test system: Mycobacterium tuberculosis; assay: Antimicrobial activity against Mycobacterium tuberculosis at 100 ug/disc; format: functional; conditions: read-out: IZ; how it was run: as §2
Micrococcus luteus = assay: Antimicrobial activity against Micrococcus luteus at 100 ug/disc; format: functional; conditions: read-out: IZ
How it was run: (§3)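 Disc diffusion on agar plates inoculated with a standardized microbial suspension, with paper discs carrying known compound amounts. DMSO-only discs served as negative controls, and chloramphenicol, rifampicin (bacteria) or nistatin (fungi) as references. The read-out is the mean inhibition zone diameter in mm. Each run was done three times and repeated if results differed.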

[4] = test system: Mycolicibacterium smegmatis; assay: Antimicrobial activity against Mycobacterium smegmatis at 100 ug/disc; format: functional; conditions: read-out: IZ; how it was run: as §3
Enterococcus faecalis [5] = assay: Antimicrobial activity against Streptococcus faecalis at 100 ug/disc; format: functional; conditions: read-out: IZ; how it was run: as §3
Bacillus subtilis = assay: Antimicrobial activity against Bacillus subtilis at 100 ug/disc; format: functional; conditions: read-out: IZ; how it was run: as §3
[6] = test system: Mycobacterium tuberculosis; assay: Antimicrobial activity against Mycobacterium tuberculosis; format: functional
Mycolicibacterium phlei = assay: Antimicrobial activity against Mycobacterium phlei at 100 ug/disc; format: functional; conditions: read-out: IZ; how it was run: as §3
Escherichia coli = assay: Antimicrobial activity against Escherichia coli at 100 ug/disc; format: functional; conditions: read-out: IZ; how it was run: as §3
Candida [7] = assay: Antimicrobial activity against Candida sp. IMUR720 at 100 ug/disc; format: functional, organism-based; how it was run: as §2
Candida [8] = assay: Antimicrobial activity against Candida sp. IMUR1224 at 100 ug/disc; format: functional, organism-based; how it was run: as §2
Candida [9] = assay: Antimicrobial activity against Candida sp. IMUR4249 at 100 ug/disc; format: functional, organism-based; how it was run: as §2
Candida [10] = assay: Antimicrobial activity against Candida sp. IMUR4249; format: functional; how it was run: as §1
Saccharomyces cerevisiae = assay: Antimicrobial activity against Saccharomyces cerevisiae at 100 ug/disc; format: functional, organism-based; how it was run: as §2
Enterococcus faecalis [11] = assay: Antimicrobial activity against Streptococcus faecalis; format: functional; how it was run: as §1
Klebsiella pneumoniae = assay: Antimicrobial activity against Klebsiella pneumoniae at 100 ug/disc; format: functional; conditions: read-out: IZ; how it was run: as §3
Staphylococcus aureus [12] = assay: Antimicrobial activity against Staphylococcus aureus; format: functional; how it was run: as §1

CO[C@H]1/C=C/O[C@@]2(C)Oc3c(C)c(O)c4c(O)c(c(/C=N/N5CCN(C)CC5)c(O)c4c3C2=O)NC(=O)/C(C)=C\C=C\[C@H](C)[C@H](O)[C@@H](C)[C@@H](O)[C@@H](C)[C@H](OC(C)=O)[C@@H]1C [RIFAMPIN]
MBC [1]: 130 µg/mL (≈ 158 µM)
MIC [1]: 140 µg/mL (≈ 170 µM)
zone of inhibition at 100 µg/disc (Staphylococcus aureus [2]): 31 mm
zone of inhibition at 100 µg/disc [3]: 28 mm
zone of inhibition at 100 µg/disc (Micrococcus luteus): 49 mm
zone of inhibition at 100 µg/disc [4]: 30 mm
zone of inhibition at 100 µg/disc (Enterococcus faecalis [5]): 20 mm
zone of inhibition at 100 µg/disc (Bacillus subtilis): 20 mm
MBC [6]: 100 µg/mL (≈ 122 µM)
MIC [6]: 110 µg/mL (≈ 134 µM)
zone of inhibition at 100 µg/disc (Mycolicibacterium phlei): 25 mm
zone of inhibition at 100 µg/disc (Escherichia coli): 14 mm

NYSTATIN
inhibition zone (IZ) (Candida [7]): 20 mm
inhibition zone (IZ) (Candida [8]): 30 mm
inhibition zone (IZ) (Candida [9]): 32 mm
MFC (Candida [10]): 70 µg/mL
MIC (Candida [10]): 80 µg/mL
inhibition zone (IZ) (Saccharomyces cerevisiae): 20 mm

O=C(N[C@H](CO)[C@H](O)c1ccc([N+](=O)[O-])cc1)C(Cl)Cl [CHLORAMPHENICOL]
zone of inhibition at 100 µg/disc (Staphylococcus aureus [2]): 25 mm
zone of inhibition at 100 µg/disc (Micrococcus luteus): 50 mm
MBC (Enterococcus faecalis [11]): 60 µg/mL (≈ 186 µM)
MIC (Enterococcus faecalis [11]): 70 µg/mL (≈ 217 µM)
zone of inhibition at 100 µg/disc (Klebsiella pneumoniae): 25 mm
MBC (Staphylococcus aureus [12]): 20 µg/mL (≈ 61.9 µM)
MIC (Staphylococcus aureus [12]): 25 µg/mL (≈ 77.4 µM)
zone of inhibition at 100 µg/disc (Bacillus subtilis): 27 mm
zone of inhibition at 100 µg/disc (Escherichia coli): 27 mm
